In ChEMBL document CHEMBL2177015, “Bicyclization and tethering to albumin yields long-acting peptide antagonists” (J Med Chem, 2012):
Blank lines part the entries; values can stand above or below the compound they belong to. Starred links: 1 amine or outer side, 2 acyl side, 3 side chain; linkers in the order of their positions; H or OH if unused. Positions of bridges follow the written chain, without caps; N, C: chain ends. Residues, ends and D or L forms follow the SMILES beside them. TBMB = c1c(C[*:1])cc(C[*:3])cc1C[*:2]; mXylylene = c1cc(C[*:1])cc(C[*:2])c1; pXylylene = c1cc(C[*:2])ccc1C[*:1]

Legend:
Plasma [1] = assay: Drug degradation in mouse plasma at 50 uM after 24 hrs by RP-HPLC analysis; type: ADME, cell-free
How it was run: (§1)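 Peptide spiked from 1 mM water stock into mouse plasma (final 50 μM) and incubated at 37 °C. Samples taken at 0, 24 and 48 h, mixed 1:1 with water containing 0.1% TFA and stored at −20 °C. Analysed by RP-HPLC on a C8 column with 220 nm absorbance; peaks identified by ESI-MS.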

Plasma [2] = assay: (§2) Drug degradation in mouse plasma at 50 uM after 24 to 48 hrs by RP-HPLC analysis; type: ADME, cell-free; details: 50 µM; how it was run: as §1
[3] = as §2; type: ADME, cell-free; details: read-out: Drug degradation; how it was run: as §1
Albumin [4] = molecular target: Albumin (Homo sapiens, UniProt P02768); assay: Binding affinity to human serum albumin by fluorescence polarization assay; type: ADME
How it was run: (§3)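 Proteins serially diluted 3/2-fold in phosphate buffer (10 mM Na2HPO4, pH 7.4, 150 mM NaCl) and mixed 1:1 with fluorescein-labelled peptide. Incubated 30 min at room temperature, then fluorescence polarization read (excitation 480 nm, emission 535 nm). KD from nonlinear regression of anisotropy against total protein concentration using a quadratic binding equation. Done at 25 °C.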

Albumin [5] = molecular target: Albumin (Mus musculus, UniProt P07724); assay: Binding affinity to mouse serum albumin by fluorescence polarization assay; type: ADME; how it was run: as §3
[6] = Terminal half life in mouse; type: ADME, organism-based; details: in vivo
How it was run: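 Female BALB/c mice aged 7–9 weeks, given 200 μL of 50 μM in PBS intravenously; 2–3 mice per time point. EDTA plasma sampled up to 320 min or up to 48 h. Conjugate measured by reversed-phase UFLC with fluorescence detection (ex 490, em 525 nm) and by uPA-capture ELISA with antifluorescein detection. Data fitted to a two-compartment model; t1/2 β taken.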

[7] = Terminal half life in rabbit; type: ADME, organism-based, Oryctolagus cuniculus; details: in vivo
[8] = molecular target: T1, Urokinase-type plasminogen activator (Homo sapiens, UniProt P00749); assay: Inhibition of human uPA using H-Glu-Gly-Arg-pNA as substrate after 1 hr in presence of casein
How it was run: (§4)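 Human urinary low-molecular-weight uPA (1.5 nM) with 2-fold inhibitor dilutions (8 μM to 1.95 nM) at 25 °C. Additive: 0.1% casein (±1.5 μM hSA or mSA), 0.1% ovA or 0.1% bSA. Substrate 50 μM H-Glu-Gly-Arg-pNA; A405 initial rates over 1 h. Ki from Kiapp corrected for substrate; means of ≥3.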

[9] = molecular target: T1, Urokinase-type plasminogen activator; assay: Inhibition of human uPA using H-Glu-Gly-Arg-pNA as substrate after 1 hr in presence of casein and human serum albumin; how it was run: as §4
[10] = molecular target: T1, Urokinase-type plasminogen activator; assay: Inhibition of human uPA using H-Glu-Gly-Arg-pNA as substrate after 1 hr in presence of ovalbumin; how it was run: as §4
[11] = molecular target: T1, Urokinase-type plasminogen activator; assay: Inhibition of human uPA; how it was run: as §4
[12] = molecular target: T1, Urokinase-type plasminogen activator; assay: Inhibition of human uPA using H-Glu-Gly-Arg-pNA as substrate after 1 hr in presence of bovine serum albumin; how it was run: as §4
[13] = molecular target: T1, Urokinase-type plasminogen activator; assay: Inhibition of human uPA using H-Glu-Gly-Arg-pNA as substrate after 1 hr in presence of casein and mouse serum albumin; how it was run: as §4

Albumin (Homo sapiens, UniProt P02768), sequence (P02768 whole entry): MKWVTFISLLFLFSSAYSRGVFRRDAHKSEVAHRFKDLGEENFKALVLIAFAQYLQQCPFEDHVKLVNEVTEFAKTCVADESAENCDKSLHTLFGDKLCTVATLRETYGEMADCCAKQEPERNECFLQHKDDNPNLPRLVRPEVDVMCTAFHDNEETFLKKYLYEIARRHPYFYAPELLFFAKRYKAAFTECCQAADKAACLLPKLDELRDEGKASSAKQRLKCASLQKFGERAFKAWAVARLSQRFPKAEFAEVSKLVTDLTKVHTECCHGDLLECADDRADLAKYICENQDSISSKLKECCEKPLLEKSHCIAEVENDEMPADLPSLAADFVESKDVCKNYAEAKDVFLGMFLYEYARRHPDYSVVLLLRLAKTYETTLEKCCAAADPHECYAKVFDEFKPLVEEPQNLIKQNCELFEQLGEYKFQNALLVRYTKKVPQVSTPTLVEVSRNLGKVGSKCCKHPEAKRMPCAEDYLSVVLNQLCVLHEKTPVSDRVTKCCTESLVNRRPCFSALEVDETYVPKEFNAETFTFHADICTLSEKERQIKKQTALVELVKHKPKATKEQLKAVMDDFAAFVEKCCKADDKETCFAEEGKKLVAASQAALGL
Albumin (Mus musculus, UniProt P07724), sequence (P07724 whole entry): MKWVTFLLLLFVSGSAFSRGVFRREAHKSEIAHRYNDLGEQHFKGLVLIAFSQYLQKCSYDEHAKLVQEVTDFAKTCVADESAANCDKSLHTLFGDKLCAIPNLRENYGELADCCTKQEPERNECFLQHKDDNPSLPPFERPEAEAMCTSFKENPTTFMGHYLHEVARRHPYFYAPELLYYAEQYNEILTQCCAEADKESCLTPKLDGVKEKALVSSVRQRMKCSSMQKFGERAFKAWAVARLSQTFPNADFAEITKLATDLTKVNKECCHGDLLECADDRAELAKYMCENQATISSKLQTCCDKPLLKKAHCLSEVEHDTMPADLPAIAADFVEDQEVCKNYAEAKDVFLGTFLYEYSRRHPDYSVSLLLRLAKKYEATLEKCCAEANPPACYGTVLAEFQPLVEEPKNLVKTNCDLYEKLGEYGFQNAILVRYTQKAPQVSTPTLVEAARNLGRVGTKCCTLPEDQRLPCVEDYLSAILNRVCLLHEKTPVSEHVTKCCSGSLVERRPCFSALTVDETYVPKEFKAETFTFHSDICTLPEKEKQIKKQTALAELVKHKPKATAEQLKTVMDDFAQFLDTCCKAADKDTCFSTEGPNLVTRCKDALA

SMILES: CC(C)[C@H](NC(=O)[C@H](CCC(=O)O)NC(=O)[C@H](Cc1ccc(O)cc1)NC(=O)[C@H](CCCNC(=N)N)NC(=O)[C@H](CO)NC(=O)[C@H](CO)NC(=O)[C@H](C)N)C(=O)N[C@@H](CC(=O)O)C(=O)N[C@@H](CO)C(=O)N[C@@H](CCCNC(=N)N)C(=O)NCC(=O)N[C@@H](CCCNC(=N)N)C(=O)NCC(=O)N[C@@H](CO)C(=O)N[C@@H](C)C(=O)N[C@@H](CO)C(=O)NCC(N)=O (H-ASSRYEVDSRGRGSASG-NH2)
Stability (Plasma [2]): Unstable

SMILES: CC[C@H](C)[C@H](NC(=O)[C@H](CC(C)C)NC(=O)[C@H](CCCNC(=N)N)N[C@@H](CCCCN)C(=O)NCCCCN=[N+]=[N-])C(=O)N[C@@H](CCC(=O)O)C(=O)N[C@@H](CC(=O)O)C(=O)N[C@H](C(=O)N[C@H]1CSSC[C@@H](C(=O)N[C@@H](CC(C)C)C(=O)N[C@@H](Cc2c[nH]c3ccccc23)C(=O)N[C@@H](CCC(=O)O)C(=O)N[C@@H](CC(=O)O)C(=O)N[C@@H](CC(=O)O)C(=O)O)NC(=O)CNC(=O)[C@H](Cc2c[nH]c3ccccc23)NC(=O)[C@H](CCCNC(=N)N)NC(=O)[C@@H]2CCCN2C(=O)[C@H](CC(C)C)NC1=O)[C@@H](C)CC
Kd (Albumin [4]): 321 nM
Kd (Albumin [5]): 24 nM

SMILES: CC(C)[C@@H]1NC(=O)[C@H](CCC(=O)O)NC(=O)[C@H](Cc2ccc(O)cc2)NC(=O)[C@H](CCCN=C(N)N)NC(=O)[C@H](CO)NC(=O)[C@@H](NC(=O)[C@H](C)N)CSCc2cc3cc(c2)CSC[C@H](NC(=O)[C@H](CC(=O)O)NC1=O)C(=O)N[C@@H](CCCN=C(N)N)C(=O)NCC(=O)N[C@@H](CCCN=C(N)N)C(=O)NCC(=O)N[C@@H](CO)C(=O)N[C@@H](C)C(=O)N[C@H](C(=O)NCC(N)=O)CSC3 (H-ACSRYEVDCRGRGSACG-NH2; linker 2-9-16 via TBMB)
Ki [8]: 52 nM
Stability (Plasma [2]): Unstable
Ki [9]: 60 nM
Ki [10]: 56 nM
Ki [11]: 53 nM
Ki [12]: 53 nM
Ki [13]: 54 nM

Further lines, results first:

Stability (Plasma [1]): Unstable
SMILES: C[C@@H]1NC(=O)[C@H](CO)NC(=O)CNC(=O)[C@H](CCCNC(=N)N)NC(=O)CNC(=O)[C@H](CCCNC(=N)N)NC(=O)[C@@H](N)CSCc2cccc(c2)CSC[C@@H](C(=O)NCC(N)=O)NC1=O (H-CRGRGSACG-NH2; linker 1-8 via mXylylene)

Stability (Plasma [1]): Unstable
SMILES: CC(C)[C@@H]1NC(=O)[C@H](CCC(=O)O)NC(=O)[C@H](Cc2ccc(O)cc2)NC(=O)[C@H](CCCNC(=N)N)NC(=O)[C@H](CO)NC(=O)[C@@H](NC(=O)[C@H](C)N)CSCc2cccc(c2)CSC[C@@H](C(N)=O)NC(=O)[C@H](CC(=O)O)NC1=O (H-ACSRYEVDC-NH2; linker 2-9 via mXylylene)

metabolised at 50 µM [3]: 60%
SMILES: CC(C)[C@@H]1NC(=O)[C@H](CCC(=O)O)NC(=O)[C@H](Cc2ccc(O)cc2)NC(=O)[C@H](CCCNC(=N)N)NC(=O)[C@H](CO)NC(=O)[C@@H](NC(=O)[C@H](C)N)CSCc2ccc(cc2)CSC[C@@H](C(=O)NCC(N)=O)NC(=O)[C@H](C)NC(=O)[C@H](CO)NC(=O)CNC(=O)[C@H](CCCNC(=N)N)NC(=O)CNC(=O)[C@H](CCCNC(=N)N)NC(=O)[C@H](CO)NC(=O)[C@H](CC(=O)O)NC1=O (H-ACSRYEVDSRGRGSACG-NH2; linker 2-16 via pXylylene)

half-life [6]: 19.7 h
half-life [7]: 68.5 h
SMILES: CC[C@H](C)[C@H](NC(=O)[C@H](CC(=O)O)NC(=O)[C@H](CCC(=O)O)NC(=O)[C@H](CCSC)NC(=O)[C@H](CC(C)C)NC(=O)[C@H](CCCNC(=N)N)NC(=O)[C@@H](N)CCC(N)=O)C(=O)N[C@@H](CS)C(=O)N[C@@H](CC(C)C)C(=O)N1CCC[C@H]1C(=O)N[C@@H](CCCNC(=N)N)C(=O)N[C@@H](Cc1c[nH]c2ccccc12)C(=O)NCC(=O)N[C@@H](CS)C(=O)N[C@@H](CC(C)C)C(=O)N[C@@H](Cc1c[nH]c2ccccc12)C(=O)N[C@@H](CCC(=O)O)C(=O)N[C@@H](CC(=O)O)C(=O)N[C@@H](CC(=O)O)C(=O)N[C@@H](Cc1ccccc1)C(N)=O
